Results published in ChEMBL document CHEMBL5058577, “EUbOPEN Chemogenomics Library 2 (Multiplex)” (2022).

Test system: U2OS
Experiment: Multiplex assay against U2OS
Type: toxicity, cell-based
Conditions: human
Method in brief: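 Live cells were stained at seeding with Hoechst33342, BioTracker Green Microtubule Cytoskeleton Dye, MitoTracker Red and Annexin V Alexa Fluor 680. Following compound addition, they were imaged on a CQ1 microscope at 37°C and 5% CO2 and gated by CellPathfinder machine learning into Hoechst high-intensity objects or normal cells, with normal cells split into healthy, pyknosed or fragmented nuclei and pyknosed cells into mitotic or apoptotic. Tubulin, mitochondrial-mass and membrane-permeability phenotypes are per cents of healthy-nucleus cells.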

[1] = 12 h, 1 µM, compound concentration 1 uM, replicate 1
[2] = 12 h, 1 µM, compound concentration 1 uM, replicate 2
[3] = 12 h, 10 µM, compound concentration 10 uM, replicate 1
[4] = 12 h, 10 µM, compound concentration 10 uM, replicate 2
[5] = 24 h, 1 µM, compound concentration 1 uM, replicate 1
[6] = 24 h, 1 µM, compound concentration 1 uM, replicate 2
[7] = 24 h, 10 µM, compound concentration 10 uM, replicate 1
[8] = 24 h, 10 µM, compound concentration 10 uM, replicate 2
[9] = 48 h, 1 µM, compound concentration 1 uM, replicate 1
[10] = 48 h, 1 µM, compound concentration 1 uM, replicate 2
[11] = 48 h, 10 µM, compound concentration 10 uM, replicate 1
[12] = 48 h, 10 µM, compound concentration 10 uM, replicate 2

## Cl.Clc1ccc2nsnc2c1NC1=NCCN1 [TIZANIDINE HYDROCHLORIDE]
[1]
  Population Apoptotic (%): 82%
  Population Fragmented Nuclei (%): 20%
  Population Healthy Nuclei (%): 73%
  Population Hoechst High Intensity Objects (%): 2%
  Population Membrane Permeable-Phenotype (%): 6%
  Population Mitochondria Different-Phenotype (%): 1%
  Population Mitotic Cells (%): 17%
  Population Normal (%): 97%
  Population Pyknosed Nuclei (%): 5%
  Population Tubulin-Different-Phenotype (%): 2%
  Total Cell Count: 306
[2]
  Population Apoptotic (%): 85%
  Population Fragmented Nuclei (%): 10%
  Population Healthy Nuclei (%): 78%
  Population Hoechst High Intensity Objects (%): 1%
  Population Membrane Permeable-Phenotype (%): 3%
  Population Mitochondria Different-Phenotype (%): 2%
  Population Mitotic Cells (%): 14%
  Population Normal (%): 98%
  Population Pyknosed Nuclei (%): 10%
  Population Tubulin-Different-Phenotype (%): 3%
  Total Cell Count: 140
[3]
  Population Apoptotic (%): 77%
  Population Fragmented Nuclei (%): 31%
  Population Healthy Nuclei (%): 61%
  Population Hoechst High Intensity Objects (%): 2%
  Population Membrane Permeable-Phenotype (%): 7%
  Population Mitochondria Different-Phenotype (%): 2%
  Population Mitotic Cells (%): 22%
  Population Normal (%): 97%
  Population Pyknosed Nuclei (%): 6%
  Population Tubulin-Different-Phenotype (%): 2%
  Total Cell Count: 280
[4]
  Population Apoptotic (%): 90%
  Population Fragmented Nuclei (%): 22%
  Population Healthy Nuclei (%): 66%
  Population Membrane Permeable-Phenotype (%): 14%
  Population Mitochondria Different-Phenotype (%): 7%
  Population Mitotic Cells (%): 10%
  Population Pyknosed Nuclei (%): 10%
  Population Tubulin-Different-Phenotype (%): 15%
  Total Cell Count: 98
[5]
  Population Apoptotic (%): 90%
  Population Fragmented Nuclei (%): 19%
  Population Healthy Nuclei (%): 72%
  Population Hoechst High Intensity Objects (%): 0%
  Population Membrane Permeable-Phenotype (%): 4%
  Population Mitochondria Different-Phenotype (%): 2%
  Population Mitotic Cells (%): 9%
  Population Normal (%): 99%
  Population Pyknosed Nuclei (%): 8%
  Population Tubulin-Different-Phenotype (%): 5%
  Total Cell Count: 381
[6]
  Population Apoptotic (%): 89%
  Population Fragmented Nuclei (%): 15%
  Population Healthy Nuclei (%): 73%
  Population Hoechst High Intensity Objects (%): 4%
  Population Membrane Permeable-Phenotype (%): 7%
  Population Mitochondria Different-Phenotype (%): 4%
  Population Mitotic Cells (%): 10%
  Population Normal (%): 95%
  Population Pyknosed Nuclei (%): 11%
  Population Tubulin-Different-Phenotype (%): 6%
  Total Cell Count: 172
[7]
  Population Apoptotic (%): 65%
  Population Fragmented Nuclei (%): 29%
  Population Healthy Nuclei (%): 62%
  Population Hoechst High Intensity Objects (%): 2%
  Population Membrane Permeable-Phenotype (%): 4%
  Population Mitochondria Different-Phenotype (%): 1%
  Population Mitotic Cells (%): 34%
  Population Normal (%): 97%
  Population Pyknosed Nuclei (%): 8%
  Population Tubulin-Different-Phenotype (%): 1%
  Total Cell Count: 327
[8]
  Population Apoptotic (%): 86%
  Population Fragmented Nuclei (%): 25%
  Population Healthy Nuclei (%): 61%
  Population Membrane Permeable-Phenotype (%): 12%
  Population Mitochondria Different-Phenotype (%): 7%
  Population Mitotic Cells (%): 13%
  Population Pyknosed Nuclei (%): 13%
  Population Tubulin-Different-Phenotype (%): 11%
  Total Cell Count: 118
[9]
  Population Apoptotic (%): 86%
  Population Fragmented Nuclei (%): 11%
  Population Healthy Nuclei (%): 80%
  Population Hoechst High Intensity Objects (%): 1%
  Population Membrane Permeable-Phenotype (%): 2%
  Population Mitochondria Different-Phenotype (%): 1%
  Population Mitotic Cells (%): 13%
  Population Normal (%): 98%
  Population Pyknosed Nuclei (%): 7%
  Population Tubulin-Different-Phenotype (%): 2%
  Total Cell Count: 512
[10]
  Population Apoptotic (%): 90%
  Population Fragmented Nuclei (%): 17%
  Population Healthy Nuclei (%): 74%
  Population Hoechst High Intensity Objects (%): 3%
  Population Membrane Permeable-Phenotype (%): 5%
  Population Mitochondria Different-Phenotype (%): 2%
  Population Mitotic Cells (%): 9%
  Population Normal (%): 96%
  Population Pyknosed Nuclei (%): 8%
  Population Tubulin-Different-Phenotype (%): 3%
  Total Cell Count: 260
[11]
  Population Apoptotic (%): 93%
  Population Fragmented Nuclei (%): 18%
  Population Healthy Nuclei (%): 75%
  Population Hoechst High Intensity Objects (%): 2%
  Population Membrane Permeable-Phenotype (%): 5%
  Population Mitochondria Different-Phenotype (%): 1%
  Population Mitotic Cells (%): 6%
  Population Normal (%): 97%
  Population Pyknosed Nuclei (%): 6%
  Population Tubulin-Different-Phenotype (%): 3%
  Total Cell Count: 459
[12]
  Population Apoptotic (%): 76%
  Population Fragmented Nuclei (%): 22%
  Population Healthy Nuclei (%): 65%
  Population Hoechst High Intensity Objects (%): 4%
  Population Membrane Permeable-Phenotype (%): 15%
  Population Mitochondria Different-Phenotype (%): 5%
  Population Mitotic Cells (%): 23%
  Population Normal (%): 95%
  Population Pyknosed Nuclei (%): 11%
  Population Tubulin-Different-Phenotype (%): 7%
  Total Cell Count: 149
